Experimental data from ChEMBL document CHEMBL4765273 (Eur J Med Chem, 2020).
pIC50: −log10 of the molar value.

What was measured:
Influenza A virus [1] = assay: Antiviral activity against Influenza A virus (A/goose/Guangdong/SH7/2013(H5N1)) group-1 infected in chicken embryo fibroblast assessed as reduction in viral infection preincubated for 1 hrs followed by fibroblast infection and measured after 72 hrs by hemagglutination titre method; type: functional, organism-based
Influenza A virus [2] = assay: Antiviral activity against Influenza A virus (A/chicken/Hebei/LZF/ 2014(H5N2)) group-2 infected in chicken embryo fibroblast assessed as reduction in viral infection preincubated for 1 hrs followed by fibroblast infection and measured after 72 hrs by hemagglutination titre method; type: functional, organism-based
Influenza A virus [3] = assay: Antiviral activity against Influenza A virus (A/Duck/Guangdong/674/2014 (H5N6)) group-2 infected in chicken embryo fibroblast assessed as reduction in viral infection preincubated for 1 hrs followed by fibroblast infection and measured after 72 hrs by hemagglutination titre method; type: functional, organism-based
Influenza A virus [4] = assay: Antiviral activity against Influenza A virus (A/goose/Jiangsu/1306/2014 (H5N8)) group-1 infected in chicken embryo fibroblast assessed as reduction in viral infection preincubated for 1 hrs followed by fibroblast infection and measured after 72 hrs by hemagglutination titre method; type: functional, organism-based
[5] = Cytotoxicity against chicken embryo fibroblast assessed as reduction in cell viability after 48 hrs by CCK8 assay; set-up: species or system Gallus gallus; details: chicken embryo fibroblasts
In short: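 Chicken embryo fibroblasts (1×10^5 cells/mL) were cultured 24 h at 37°C, 5% CO2, washed with serum-free DMEM, then exposed to 2-fold serial compound dilutions in 1% FBS DMEM for 48 h. CCK-8 in 1% FBS DMEM was added for 90 min and absorbance read at 450 nm. CC50 was obtained by curve fitting. Blank and cell controls were included.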

[6] = Inhibition of Influenza A virus (A/goose/Guangdong/SH7/2013(H5N1)) group-1 Neuraminidase N1 preincubated for 10 mins followed by MUNANA substrate addition and measured after 40 to 60 mins by fluorescence method
In short: (§1)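 Virus-derived NA was preincubated 10 min at 37°C with compound in MES buffer. Fluorogenic substrate was added and the reaction run for 40–60 min at 37°C, then stopped with glycine/NaOH. Fluorescence was read at ex 365 / em 460 nm with substrate blanks subtracted. IC50 was taken from percent-inhibition dose-response curves and reported as mean ± SD of three experiments.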

[7] = Inhibition of Influenza A virus (A/chicken/Hebei/LZF/ 2014(H5N2)) group-2 Neuraminidase N2 preincubated for 10 mins followed by MUNANA substrate addition and measured after 40 to 60 mins by fluorescence method; in short: as §1
[8] = Inhibition of Influenza A virus (A/Duck/Guangdong/674/2014 (H5N6)) group-2 Neuraminidase N6 preincubated for 10 mins followed by MUNANA substrate addition and measured after 40 to 60 mins by fluorescence method; in short: as §1
[9] = Inhibition of Influenza A virus (A/goose/Jiangsu/1306/2014 (H5N8)) group-1 Neuraminidase N8 preincubated for 10 mins followed by MUNANA substrate addition and measured after 40 to 60 mins by fluorescence method; in short: as §1

SMILES: CCC(CC)O[C@@H]1C=C(C(=O)O)C[C@H](NC/C=C/c2ccc(OC)cc2)[C@H]1NC(C)=O
- pIC50 (Influenza A virus [1]): 5.12
- pIC50 (Influenza A virus [2]): 6.68
- pIC50 (Influenza A virus [3]): 5.39
- pIC50 (Influenza A virus [4]): 6.19
- CC50 at 48 h [5]: > 200 µM

SMILES: CCC(CC)O[C@@H]1C=C(C(=O)O)C[C@H](NCc2ccc(-c3ccsc3)cc2)[C@H]1NC(C)=O
- pIC50 (Influenza A virus [2]): 7.00
- pIC50 (Influenza A virus [3]): 5.26
- pIC50 (Influenza A virus [4]): 7.29
- CC50 at 48 h [5]: > 200 µM
- pIC50 [6]: 6.93
- pIC50 [7]: 5.84
- pIC50 [8]: 4.46
- pIC50 [9]: 7.11

SMILES: CCC(CC)O[C@@H]1C=C(C(=O)O)C[C@H](NCc2ccc(-c3cccs3)s2)[C@H]1NC(C)=O
- pIC50 (Influenza A virus [1]): < 5.00
- pIC50 (Influenza A virus [2]): 7.08
- pIC50 (Influenza A virus [3]): 5.15
- pIC50 (Influenza A virus [4]): 7.14
- CC50 at 48 h [5]: > 200 µM

SMILES: CCC(CC)O[C@@H]1C=C(C(=O)O)C[C@H](NCc2cccc([N+](=O)[O-])c2)[C@H]1NC(C)=O
- pIC50 (Influenza A virus [1]): < 5.00
- pIC50 (Influenza A virus [2]): 6.62
- pIC50 (Influenza A virus [3]): 5.67
- pIC50 (Influenza A virus [4]): 6.15
- CC50 at 48 h [5]: > 200 µM

SMILES: CCC(CC)O[C@@H]1C=C(C(=O)O)C[C@H](NCc2cccc(-c3ccccc3)c2)[C@H]1NC(C)=O
- pIC50 (Influenza A virus [1]): 6.08
- pIC50 (Influenza A virus [2]): 6.64
- pIC50 (Influenza A virus [3]): 5.35
- pIC50 (Influenza A virus [4]): 6.19
- CC50 at 48 h [5]: > 200 µM
- pIC50 [6]: 7.27
- pIC50 [7]: 4.86
- pIC50 [8]: 4.41
- pIC50 [9]: 7.08

SMILES: CCC(CC)O[C@@H]1C=C(C(=O)O)C[C@H](NS(=O)(=O)c2ccc(F)cc2)[C@H]1NC(C)=O
- pIC50 (Influenza A virus [1]): < 5.00
- pIC50 (Influenza A virus [2]): < 5.00
- pIC50 (Influenza A virus [3]): < 5.00
- pIC50 (Influenza A virus [4]): 5.37
- CC50 at 48 h [5]: > 200 µM

SMILES: CCC(CC)O[C@@H]1C=C(C(=O)O)C[C@H](NCc2ccc(-c3nccs3)cc2)[C@H]1NC(C)=O
- pIC50 (Influenza A virus [1]): < 5.00
- pIC50 (Influenza A virus [2]): 6.70
- pIC50 (Influenza A virus [3]): 5.49
- pIC50 (Influenza A virus [4]): 7.23
- CC50 at 48 h [5]: > 200 µM
- pIC50 [6]: 6.41
- pIC50 [7]: 5.10
- pIC50 [8]: 5.02
- pIC50 [9]: 6.96

SMILES: CCC(CC)O[C@@H]1C=C(C(=O)O)C[C@H](NC(=O)/C=C/c2cccc(C)c2)[C@H]1NC(C)=O
- pIC50 (Influenza A virus [1]): < 5.00
- pIC50 (Influenza A virus [2]): < 5.00
- pIC50 (Influenza A virus [3]): < 5.00
- pIC50 (Influenza A virus [4]): 5.36
- CC50 at 48 h [5]: > 200 µM

SMILES: CCC(CC)O[C@@H]1C=C(C(=O)O)C[C@H](NC(=O)c2ccc(-c3ccccc3)cc2)[C@H]1NC(C)=O
- pIC50 (Influenza A virus [1]): < 5.00
- pIC50 (Influenza A virus [2]): < 5.00
- pIC50 (Influenza A virus [3]): < 5.00
- pIC50 (Influenza A virus [4]): 5.45
- CC50 at 48 h [5]: > 200 µM

SMILES: CCC(CC)O[C@@H]1C=C(C(=O)O)C[C@H](NC/C=C/c2ccccc2OC)[C@H]1NC(C)=O
- pIC50 (Influenza A virus [1]): 5.92
- pIC50 (Influenza A virus [2]): 6.89
- pIC50 (Influenza A virus [3]): 5.51
- pIC50 (Influenza A virus [4]): 7.05
- CC50 at 48 h [5]: > 200 µM
- pIC50 [6]: 6.59
- pIC50 [8]: 6.81
- pIC50 [9]: 7.21

SMILES: CCC(CC)O[C@@H]1C=C(C(=O)O)C[C@H](NS(=O)(=O)c2ccccc2)[C@H]1NC(C)=O
- pIC50 (Influenza A virus [1]): < 5.00
- pIC50 (Influenza A virus [2]): < 5.00
- pIC50 (Influenza A virus [3]): < 5.00
- pIC50 (Influenza A virus [4]): 5.32
- CC50 at 48 h [5]: > 200 µM

SMILES: CCC(CC)O[C@@H]1C=C(C(=O)O)C[C@H](NC(=O)c2ccccc2)[C@H]1NC(C)=O
- pIC50 (Influenza A virus [1]): < 5.00
- pIC50 (Influenza A virus [2]): < 5.00
- pIC50 (Influenza A virus [3]): < 5.00
- pIC50 (Influenza A virus [4]): < 5.00
- CC50 at 48 h [5]: > 200 µM

SMILES: CCC(CC)O[C@@H]1C=C(C(=O)O)C[C@H](N(Cc2ccsc2)Cc2ccsc2)[C@H]1NC(C)=O
- pIC50 (Influenza A virus [1]): < 5.00
- pIC50 (Influenza A virus [2]): 6.82
- pIC50 (Influenza A virus [3]): 5.52
- pIC50 (Influenza A virus [4]): 6.06
- CC50 at 48 h [5]: > 200 µM

SMILES: CCC(CC)O[C@@H]1C=C(C(=O)O)C[C@H](NS(=O)(=O)c2ccc(-c3cccs3)cc2)[C@H]1NC(C)=O
- pIC50 (Influenza A virus [1]): 6.54
- pIC50 (Influenza A virus [2]): 7.10
- pIC50 (Influenza A virus [3]): 5.62
- pIC50 (Influenza A virus [4]): 7.28
- CC50 at 48 h [5]: > 200 µM

SMILES: CCC(CC)O[C@@H]1C=C(C(=O)O)C[C@H](NC(=O)/C=C/c2ccc(F)cc2)[C@H]1NC(C)=O
- pIC50 (Influenza A virus [1]): < 5.00
- pIC50 (Influenza A virus [2]): < 5.00
- pIC50 (Influenza A virus [3]): < 5.00
- pIC50 (Influenza A virus [4]): 5.29
- CC50 at 48 h [5]: > 200 µM

SMILES: CCC(CC)O[C@@H]1C=C(C(=O)O)C[C@H](NCc2cccc(C(F)(F)F)c2)[C@H]1NC(C)=O
- pIC50 (Influenza A virus [1]): < 5.00
- pIC50 (Influenza A virus [2]): 6.47
- pIC50 (Influenza A virus [3]): 5.50
- pIC50 (Influenza A virus [4]): 6.12
- CC50 at 48 h [5]: > 200 µM

SMILES: CCC(CC)O[C@@H]1C=C(C(=O)O)C[C@H](NS(=O)(=O)c2ccc(C)cc2)[C@H]1NC(C)=O
- pIC50 (Influenza A virus [1]): < 5.00
- pIC50 (Influenza A virus [2]): < 5.00
- pIC50 (Influenza A virus [3]): < 5.00
- pIC50 (Influenza A virus [4]): 5.51
- CC50 at 48 h [5]: > 200 µM

SMILES: NC(=O)c1ncn([C@@H]2O[C@H](CO)[C@@H](O)[C@H]2O)n1 [RIBAVIRIN]
- pIC50 (Influenza A virus [1]): 5.40
- pIC50 (Influenza A virus [2]): < 5.00
- pIC50 (Influenza A virus [3]): 5.18
- pIC50 (Influenza A virus [4]): 5.71
- CC50 at 48 h [5]: > 200 µM
